Measurements: ChEMBL document CHEMBL1142097, “EthA, a common activator of thiocarbamide-containing drugs acting on different mycobacterial targets” (Antimicrob Agents Chemother, 2007)
The source made the active and inactive calls. No cut-off for these calls is given here.

Legend:
[1] = test system: Mycobacterium tuberculosis variant bovis; assay: Inhibition of mycolic acid synthesis in Mycobacterium bovis BCG str. Pasteur 1173P2 overexpressing ethA gene; type: functional
Summary of the method: (§1)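 Mid-log cultures in Sauton medium exposed to graded drug concentrations (μg/ml) for 16 h at 37°C, then pulsed with 1 μCi/ml [2-14C]acetate for 8 h at 37°C. Cells PBS-washed, hydrolysed with 15% tetrabutylammonium hydroxide at 100°C overnight, methylated with CH3I in CH2Cl2; fatty and mycolic acid methyl esters resolved by TLC and autoradiographed.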

[2] = test system: Mycobacterium tuberculosis variant bovis; assay: Inhibition of oleic acid synthesis in Mycobacterium bovis BCG str. Pasteur 1173P2 overexpressing ethA gene; type: functional; summary of the method: as §1

In the case of CC(C)CCSc1ccc(NC(=S)Nc2ccc(SCCC(C)C)cc2)cc1, the Activity [1] is reported as “Active” and the Activity [2] is reported as “Active”.
